PMI act hi M6P = increases human PMI activity with near-saturating mannose 6-phosphate; P34949; coupled PMI enzyme assay, resazurin fluorescence, 20 min; hits give high values; 1 = untreated enzyme, 0 = substrate-free blank; activation factor at 20 µM; 190,000 compounds, 0.34% hits; AID 1216;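 active = activation factor of 2 or more at 20 µM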
Target sequence (P34949 whole entry, looked up): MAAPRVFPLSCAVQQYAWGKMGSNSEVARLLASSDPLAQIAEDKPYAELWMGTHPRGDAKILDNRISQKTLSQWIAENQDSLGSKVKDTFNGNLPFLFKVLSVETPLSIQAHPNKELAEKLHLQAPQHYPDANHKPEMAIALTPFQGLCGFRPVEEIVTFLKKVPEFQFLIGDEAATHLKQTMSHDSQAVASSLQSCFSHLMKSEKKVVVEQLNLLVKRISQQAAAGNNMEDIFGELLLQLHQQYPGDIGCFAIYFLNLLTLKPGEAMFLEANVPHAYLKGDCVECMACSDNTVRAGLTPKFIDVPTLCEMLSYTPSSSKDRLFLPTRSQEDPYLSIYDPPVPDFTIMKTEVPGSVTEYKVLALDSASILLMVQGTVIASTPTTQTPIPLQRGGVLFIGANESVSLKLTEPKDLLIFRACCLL
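Test system: human PMI in coupled enzyme assay; Input: PMI at 15 ng/mL final; Medium: HEPES buffer, pH 7.4; Schedule: 20 min incubation at room temperature; Technique: resorufin fluorescence at Ex 544/Em 590 nm; Compound: 20 µM single dose; Probe or stimulus: Near-saturating mannose-6-phosphate, 1.0 mM.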
bCat KO growth = beta-catenin-lacking colon tumor cell growth suppression; HCT116 beta-catenin knockout viability, CellTiter-Glo, 60 h; hits give low values; viability, % at 10 µM; 140,000 compounds, 1.5% hits;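 active = viability at or under a set limit, the compound median less 4 SD, cut at about 6% in these data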;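 also: 0% = Hyamine 1622 control at 20 µM and 100% = untreated cell control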
Lmaj promast = Leishmania major promastigote growth inhibition; AID 1063; 200,000 compounds, 9% hits; Leishmania major promastigotes, resazurin fluorescence viability; inhibition, % at 10 µM; in the data active = inhibition above about 50%;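 also: promastigotes grown with compound for 44 hours at 28 °C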
HCT116 PTEN-null = PTEN-deleted cell growth suppression | HCT116 PTEN-null viability, CellTiter-Glo, 60 h; hits give low values | viability, % at 10 µM | 140,000 compounds, 1.2% hits | AID 827;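 active = viability at or below a set limit, 4 SD under the median of all tested compounds, cut at about 3.7% in these data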;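 also: PTEN knockout HCT116 line with beta catenin targeted HCT116 as companion control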
PMI activator = increases human mannose-6-phosphate isomerase activity; P34949; purified human PMI, coupled resazurin fluorescence, 20 min; hits give high values; 1 = vehicle control, 0 substrate-free wells; activation factor at 20 µM; 190,000 compounds, 0.005% hits; AID 1214;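 active = activation factor of 2 or more at 20 µM, relative to plate controls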
The depositor's hits bear a star. Most compounds without a hit are left out; they make up all but 9.6% or so of the library.

Screening CCOc1cc(/C=N/N=C(N)N)ccc1OCc1ccc(Cl)cc1 returned PMI act hi M6P 1.2, bCat KO growth 1.3*, Lmaj promast 100.5*, HCT116 PTEN-null 1.2* and PMI activator 1.1.
`Cc1ccc(C(=O)Nc2cccnc2)cc1NC(=O)c1ccco1` gave PMI act hi M6P 1, bCat KO growth 97.2, Lmaj promast 6.3, HCT116 PTEN-null 94.9 and PMI activator 0.9.
Cc1csc(SC(C)C(=O)Nc2ccc(Cl)cn2)n1 (stereo not drawn) was read as PMI act hi M6P 1, bCat KO growth 84.8, Lmaj promast -4.4, HCT116 PTEN-null 83.1 and PMI activator 1.1.
Screening COc1ccc(C(CC(=O)Nc2nccs2)n2cccc2)cc1 (stereo not drawn) returned PMI act hi M6P 1, bCat KO growth 63.5, Lmaj promast 6.3, HCT116 PTEN-null 60.5 and PMI activator 1.
CCc1ccc(S(=O)(=O)NC(=S)Nc2ccccc2)cc1 was read as PMI act hi M6P 0.9, Lmaj promast -0.8 and PMI activator 0.5.
`CCOc1cccc(-c2nn(-c3ccccc3)cc2/C=C(/C#N)C(=O)NCCCn2ccnc2)c1` gave PMI act hi M6P 0.9, bCat KO growth 9.6, Lmaj promast 100.3*, HCT116 PTEN-null 7.8 and PMI activator 1.
`O=C(Nc1ccc(C(=O)OC[C@@H]2CCCN3CCCC[C@H]23)cc1)c1cccc(Br)c1` gave PMI act hi M6P 1, bCat KO growth 91.7, Lmaj promast 68.4*, HCT116 PTEN-null 96.6 and PMI activator 1.1.
`C#CCSc1ncc(S(=O)(=O)c2ccccc2)c(=O)[nH]1` gave PMI act hi M6P 1, Lmaj promast -5.9 and PMI activator 1.
COc1ccc(N(C(=O)CNC(=O)c2cccs2)C(C(=O)NCC2CCCO2)c2ccccc2)cc1OC (stereo not drawn) was read as PMI act hi M6P 0.8, Lmaj promast -2.8 and PMI activator 0.9.
`Cc1cc(C)nc(NC(=S)Nc2ccc(Br)cc2Cl)c1` gave PMI act hi M6P 0.9, Lmaj promast 2.8 and PMI activator 0.9.
For COc1cccc(CNCCc2c[nH]c3ccccc23)c1OCc1ccccc1 the results were PMI act hi M6P 1, bCat KO growth 5.1*, Lmaj promast 98.6*, HCT116 PTEN-null 7.8 and PMI activator 1.
`CCCN(CCC)S(=O)(=O)c1ccc2c(c1)CCCN2C(C)=O` gave PMI act hi M6P 1, bCat KO growth 76.9, Lmaj promast -7.3, HCT116 PTEN-null 77.2 and PMI activator 0.9.
`Cc1ccccc1Cn1c(O)c(N=NC(=S)Nc2ccccc2F)c2ccccc21` gave PMI act hi M6P 1, Lmaj promast 76.1* and PMI activator 0.9.
`CCN(CC)S(=O)(=O)c1ccc(OC)c(NC(=O)c2cc(=O)[nH]c3ccccc23)c1` gave PMI act hi M6P 1, Lmaj promast -3.1 and PMI activator 1.1.
Screening O=C(O)Cn1nc(C(F)(F)F)c2c1CCC2 returned PMI act hi M6P 0.9, bCat KO growth 92.8, Lmaj promast -3.0, HCT116 PTEN-null 98.0 and PMI activator 1.
`CCN(CC)S(=O)(=O)c1cc(NC(=O)COC(=O)c2sc3ccccc3c2Cl)ccc1C` gave PMI act hi M6P 1, bCat KO growth 90.8, Lmaj promast 50.0*, HCT116 PTEN-null 100.9 and PMI activator 1.
`O=C1C2C3C=CC(C3)C2C(=O)N1CCN1CCN(Cc2ccc([N+](=O)[O-])cc2)CC1` (stereo not drawn) gave PMI act hi M6P 1, Lmaj promast 71.9* and PMI activator 1.
For CCC(C)(C)n1nnnc1C(c1ccc(C)cc1)N1CCN(Cc2cccnc2)CC1 (stereo not drawn) the results were PMI act hi M6P 1, bCat KO growth 88.9, Lmaj promast 21.9, HCT116 PTEN-null 86.5 and PMI activator 1.1.
Screening Cc1sc(NC(=O)c2ccco2)c(C(c2cccnc2)N2CCN(c3ccc(F)cc3)CC2)c1C (stereo not drawn) returned PMI act hi M6P 0.9, bCat KO growth 10.4, Lmaj promast 80.0*, HCT116 PTEN-null 15.0 and PMI activator 0.8.
`O=[N+]([O-])c1cc(CN2CCCC2)ccc1Sc1ccc(Cl)cc1` gave PMI act hi M6P 1, Lmaj promast 95.3* and PMI activator 1.
